In brackets after ≈: the same amount, converted by molar mass.
Legend:
[1] = test system: E. coli ATCC 25922; test: MIC by broth microdilution against E. coli ATCC 25922; format: cell-based; conditions: Escherichia coli, ATCC25922, read-out: MIC against E. coli ATCC 25922
[2] = test system: S. aureus ATCC 29213; test: MIC by broth microdilution against S. aureus ATCC 29213; format: cell-based, Staphylococcus aureus; conditions: Staphylococcus aureus, ATCC29213, read-out: MIC against S. aureus ATCC 29213, broth microdilution, 37 °C, 16–18 h
[3] = test system: K. pneumoniae BAA 1705; test: MIC by broth microdilution against K. pneumoniae BAA 1705; format: cell-based; conditions: Klebsiella pneumoniae, BAA1705, read-out: MIC against K. pneumoniae BAA 1705
[4] = test system: A. baumannii BAA 1605; test: MIC by broth microdilution against A. baumannii BAA 1605; format: cell-based; conditions: Acinetobacter baumannii, BAA1605, read-out: MIC against A. baumannii BAA 1605
[5] = test system: Vero cells (ATCC CCL-81); test: Cell cytotoxicity assay; format: cell-based; conditions: CC50 Vero cells / MIC S. aureus ATCC 29213
[6] = test system: MRSA NRS 10100; test: MIC against clinical MRSA isolate NRS 10100; format: cell-based; conditions: Staphylococcus aureus, MRSA|NRS10100, read-out: MIC against MRSA NRS 10100
[7] = test system: MRSA NRS 10119; test: MIC against clinical MRSA isolate NRS 10119; format: cell-based; conditions: Staphylococcus aureus, MRSA|NRS10119, read-out: MIC against MRSA NRS 10119
[8] = test system: MRSA NRS 10129; test: MIC against clinical MRSA isolate NRS 10129; format: cell-based; conditions: Staphylococcus aureus, MRSA|NRS10129, read-out: MIC against MRSA NRS 10129
[9] = test system: MRSA NRS 10186; test: MIC against clinical MRSA isolate NRS 10186; format: cell-based; conditions: Staphylococcus aureus, MRSA|NRS10186, read-out: MIC against MRSA NRS 10186
[10] = test system: MRSA NRS 10191; test: MIC against clinical MRSA isolate NRS 10191; format: cell-based; conditions: Staphylococcus aureus, MRSA|NRS10191, read-out: MIC against MRSA NRS 10191
[11] = test system: MRSA NRS 10192; test: MIC against clinical MRSA isolate NRS 10192; format: cell-based; conditions: Staphylococcus aureus, MRSA|NRS10192, read-out: MIC against MRSA NRS 10192
[12] = test system: MRSA NRS 10193; test: MIC against clinical MRSA isolate NRS 10193; format: cell-based; conditions: Staphylococcus aureus, MRSA|NRS10193, read-out: MIC against MRSA NRS 10193
[13] = test system: MRSA NRS 10194; test: MIC against clinical MRSA isolate NRS 10194; format: cell-based; conditions: Staphylococcus aureus, MRSA|NRS10194, read-out: MIC against MRSA NRS 10194
[14] = test system: MRSA NRS 10198; test: MIC against clinical MRSA isolate NRS 10198; format: cell-based; conditions: Staphylococcus aureus, MRSA|NRS10198, read-out: MIC against MRSA NRS 10198
[15] = test system: VRSA VRS 1; test: MIC against clinical VRSA isolate VRS 1; format: cell-based; conditions: Staphylococcus aureus, read-out: MIC against VRSA VRS 1
[16] = test system: VRSA VRS 4; test: MIC against clinical VRSA isolate VRS 4; format: cell-based; conditions: Staphylococcus aureus, read-out: MIC against VRSA VRS 4
[17] = test system: VRSA VRS 12; test: MIC against clinical VRSA isolate VRS 12; format: cell-based; conditions: Staphylococcus aureus, read-out: MIC against VRSA VRS 12
[18] = test system: clinical MDR S. aureus isolates (MRSA and VRSA); test: MIC against clinical MDR S. aureus isolates, whole panel; format: cell-based, Staphylococcus aureus; conditions: nine MRSA and three VRSA strains
[19] = test system: S. aureus ATCC 29213; test: Drug interaction of 22 with FDA-approved drugs, checkerboard method; format: cell-based, Staphylococcus aureus; conditions: for MIC: Staphylococcus aureus, ATCC29213, 24 h, read-out: MIC (drug alone); for MIC of drug in the presence of “22” “B”: S. aureus ATCC 29213, checkerboard, in combination with 22; for Inference (drug interaction): combination of 22 with the drug, S. aureus ATCC 29213
[20] = test system: S. aureus ATCC 29213; test: Time–kill kinetics; format: cell-based, Staphylococcus aureus; conditions: 24 h; for cfu reduction in time–kill kinetics: 10× MIC
Summary of the method: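 Bacteria diluted to ~10^6 cfu/mL and exposed to test compound at 1× and 10× MIC, with controls, at 37 °C for 24 h. Samples taken at 1, 6 and 24 h, serially diluted ten-fold in PBS, and spread on MHA. Plates incubated at 37 °C for 24 h and colonies counted. Surviving cfu/mL plotted against time with and without compound.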

[21] = test system: S. aureus ATCC 29213 pre-formed biofilm; test: Activity against pre-formed S. aureus biofilm; format: cell-based, Staphylococcus aureus; conditions: 10× MIC, 24 h treatment, S. aureus ATCC 29213, compared to comparators
Summary of the method: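 Overnight culture in 1% TSB, shaken at 180 RPM at 37 °C, diluted 1:100 in fresh TSB. Biofilm grown statically for 48 h at 37 °C under an adhesive foil lid for low oxygen. Planktonic cells removed with three PBS (pH 7.4) rinses. Refilled with TSB containing test compound, 24 h at 37 °C. Washed, heat-fixed at 60 °C for 1 h, stained with 0.06% crystal violet for 10 min, eluted with 30% acetic acid, absorbance read at 600 nm.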

[22] = test system: S. aureus; conditions: similar activity to 20–23; cited from earlier work

Row | Compound | MIC [1] | MIC [2] | MIC [3] | MIC [4] | Selectivity index with respect to S. aureus ATCC 29213 (SI) [5] | MIC [6] | MIC [7] | MIC [8] | MIC [9] | MIC [10] | MIC [11] | MIC [12] | MIC [13] | MIC [14] | MIC [15] | MIC [16] | MIC [17] | MIC [19] | other results
1 | O=C(Nc1ccc(Br)c(C(F)(F)F)c1)c1ccccc1O [Compound 21, N-(4ʹ-bromo-3ʹ-(trifluoromethyl)phenyl)-2-hydroxybenzamide] | > 64 µg/mL | 0.5 µg/mL (≈ 1.39 µM) | > 64 µg/mL | > 64 µg/mL | <10 | – | – | – | – | – | – | – | – | – | – | – | – | – | –
2 | O=C(Nc1ccc(Br)c(C(F)(F)F)c1)c1cc(Cl)ccc1O [Compound 22, 5-Chloro-N-(4ʹ-bromo-3ʹ-(trifluoromethyl)phenyl)-2-hydroxybenzamide] | > 64 µg/mL | 0.25 µg/mL (≈ 0.634 µM) | > 64 µg/mL | > 64 µg/mL | – | 0.0625 µg/mL (≈ 0.158 µM) | 0.0312 µg/mL (≈ 0.0791 µM) | 0.0625 µg/mL (≈ 0.158 µM) | 0.0625 µg/mL (≈ 0.158 µM) | 0.0625 µg/mL (≈ 0.158 µM) | 0.0312 µg/mL (≈ 0.0791 µM) | 0.0625 µg/mL (≈ 0.158 µM) | 0.0625 µg/mL (≈ 0.158 µM) | 0.0625 µg/mL (≈ 0.158 µM) | 0.0312 µg/mL (≈ 0.0791 µM) | 0.0625 µg/mL (≈ 0.158 µM) | 0.0625 µg/mL (≈ 0.158 µM) | 0.5 µg/mL | MIC against MRSA and VRSA isolates (range over the panel) [18]: 0.031 to 0.062 µg/mL; Type of killing in time–kill kinetics (in words) ([20]; 1× and 10× MIC): concentration-dependent bactericidal activity; cfu reduction in time–kill kinetics [20]: ~ 8 log10 cfu/mL; Reduction in pre-formed biofilm [21]: more significant reduction (P < 0.0005)
3 | O=C(Nc1cccc(C(F)(F)F)c1)c1cc(Cl)ccc1O [Compound 23, 5-Chloro-N-(3ʹ-(trifluoromethyl)phenyl)-2-hydroxybenzamide] | > 64 µg/mL | 0.5 µg/mL (≈ 1.58 µM) | > 64 µg/mL | > 64 µg/mL | <10 | – | – | – | – | – | – | – | – | – | – | – | – | – | –
4 | O=C(Nc1ccc(Br)cc1)c1cc(Cl)ccc1O [Compound 25, 5-Chloro-N-(4ʹ-bromophenyl)-2-hydroxybenzamide] | > 64 µg/mL | 0.5 µg/mL (≈ 1.53 µM) | > 64 µg/mL | > 64 µg/mL | – | 0.5 µg/mL (≈ 1.53 µM) | 0.25 µg/mL (≈ 0.766 µM) | 0.5 µg/mL (≈ 1.53 µM) | 0.5 µg/mL (≈ 1.53 µM) | 0.5 µg/mL (≈ 1.53 µM) | 0.5 µg/mL (≈ 1.53 µM) | 0.5 µg/mL (≈ 1.53 µM) | 0.5 µg/mL (≈ 1.53 µM) | 0.5 µg/mL (≈ 1.53 µM) | 0.5 µg/mL (≈ 1.53 µM) | 0.5 µg/mL (≈ 1.53 µM) | 0.5 µg/mL (≈ 1.53 µM) | – | MIC against MRSA and VRSA isolates (range over the panel) [18]: 0.25 to 0.5 µg/mL
5 | O=C(Nc1cc(C(F)(F)F)cc(C(F)(F)F)c1)c1cc(Cl)ccc1O [IMD0354, N-[3,5-Bis(trifluoromethyl)phenyl]-5-chloro-2-hydroxybenzamide] | – | – | – | – | – | – | – | – | – | – | – | – | – | – | – | – | – | – | MIC (reported) [22]: 0.25 µg/mL (≈ 0.652 µM)
6 | C[C@H]1COc2c(N3CCN(C)CC3)c(F)cc3c(=O)c(C(=O)O)cn1c23 [Levofloxacin, reference compound] | 0.0156 µg/mL (≈ 0.0432 µM) | 0.25 µg/mL (≈ 0.692 µM) | 64 µg/mL (≈ 177 µM) | 8 µg/mL (≈ 22.1 µM) | >400 | 0.25 µg/mL (≈ 0.692 µM) | 16 µg/mL (≈ 44.3 µM) | 0.25 µg/mL (≈ 0.692 µM) | 8 µg/mL (≈ 22.1 µM) | 16 µg/mL (≈ 44.3 µM) | 8 µg/mL (≈ 22.1 µM) | 32 µg/mL (≈ 88.6 µM) | 0.125 µg/mL (≈ 0.346 µM) | 32 µg/mL (≈ 88.6 µM) | 64 µg/mL (≈ 177 µM) | > 64 µg/mL | 32 µg/mL (≈ 88.6 µM) | 0.25 µg/mL | MIC of drug in the presence of “22” “B” [19]: 0.25 µg/mL; Inference (drug interaction) [19]: No interaction
7 | CN[C@H](CC(C)C)C(=O)N[C@H]1C(=O)N[C@@H](CC(N)=O)C(=O)N[C@H]2C(=O)N[C@H]3C(=O)N[C@H](C(=O)N[C@H](C(=O)O)c4cc(O)cc(O)c4-c4cc3ccc4O)[C@H](O)c3ccc(c(Cl)c3)Oc3cc2cc(c3O[C@@H]2O[C@H](CO)[C@@H](O)[C@H](O)[C@H]2O[C@H]2C[C@](C)(N)[C@H](O)[C@H](C)O2)Oc2ccc(cc2Cl)[C@H]1O [Vancomycin, reference compound] | – | – | – | – | – | 2 µg/mL (≈ 1.38 µM) | 2 µg/mL (≈ 1.38 µM) | 1 µg/mL (≈ 0.69 µM) | 1 µg/mL (≈ 0.69 µM) | 2 µg/mL (≈ 1.38 µM) | 2 µg/mL (≈ 1.38 µM) | 2 µg/mL (≈ 1.38 µM) | 1 µg/mL (≈ 0.69 µM) | 2 µg/mL (≈ 1.38 µM) | > 64 µg/mL | > 64 µg/mL | > 64 µg/mL | 1 µg/mL | MIC of drug in the presence of “22” “B” [19]: 0.5 µg/mL; Inference (drug interaction) [19]: No interaction; cfu reduction in time–kill kinetics [20]: ~ 9 log10 cfu/mL

— article PMC8548355 (Medicinal Chemistry Research, 2021)
